Experimental data reported in PMC5935105 (Analytical biochemistry, 2018).

Tests used:
[1] = system: RAS-GTP levels in HeLa cells; test: RAS-GTP levels in HeLa cells; assay type: cell-based; conditions: 30 minutes, up to 200 μM compound
[2] = target: SOS-catalyzed nucleotide exchange on RAS (SOScat, K-RAS G12D) (Homo sapiens, UniProt Q07889); test: SOS-catalyzed nucleotide exchange assay using BODIPY-GDP-loaded RAS; assay type: biochemical; conditions: average of the two values of Table 1; 100 μM compound; normalized to API
In short: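 SOScat (residues 564–1049) with BODIPY-GDP-loaded RAS in 25 mM Tris pH 7.5, 50 mM NaCl, 1 mM MgCl2. Compound added at 10 s and unlabeled GTP at 120 s; fluorescence loss followed for 30 min. Rates come from single-exponential decay fits, normalized between SOS-catalyzed exchange without compound (0) and the maximal rate from the control compound on each plate (100).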

[3] = system: phospho ERK1/2 T202/Y204 levels in HeLa cells; test: phospho ERK1/2 T202/Y204 levels in HeLa cells; assay type: cell-based; conditions: 30 minutes; for phospho ERK levels at higher concentrations: higher concentrations (up to 200 μM); for phospho ERK levels at lower concentrations: lower concentrations of compound

| Average Relative Rate of Nucleotide Exchange at 100 μM [2] [%] | Compound | RAS-GTP levels relative to DMSO control [1] | phospho ERK levels at higher concentrations [3] | phospho ERK levels at lower concentrations [3] |
| --- | --- | --- | --- | --- |
| 100 | N[C@@H](Cc1c[nH]c2ccccc12)C(=O)NC1CCN(Cc2c[nH]c3ccc(Cl)cc23)CC1 [API, (S)-2-amino-N-(1-((5-chloro-1H-indol-3-yl)methyl)piperidin-4-yl)-3-(1H-indol-3-yl)propanamide, reference compound] | increase in RAS-GTP levels was observed | inhibition of phospho ERK levels was observed | induction of phospho ERK levels |
| 50.9 | CCCN1CCC(NCCC(c2ccccc2)c2ccccc2)CC1 [Compound 4, N-(3,3-diphenylpropyl)-1-propylpiperidin-4-amine] | did not cause an increase in RAS-GTP levels |  |  |
| 69.1 | c1ccc(C(CCNC2CCNCC2)c2ccccc2)cc1 [Compound 4a, N-(3,3-diphenylpropyl)piperidin-4-amine] | increase in RAS-GTP levels was observed | inhibition of phospho ERK levels was observed | induction of phospho ERK levels |
